Compound activity deposited in PubChem BioAssay by Johns Hopkins Ion Channel Center.
KCNK9 block – KCNK9 potassium channel inhibitors, primary screen, HEK293 cells, thallium flux; Potassium channel subfamily K member 9 (Homo sapiens), Q9NPC2; FluxOR thallium flux fluorescence; active compounds read low; B-score at 10 µM; hit rate 1.2% among 310,000;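 active means ratio B-score over 3 SD below the library mean, with starting fluorescence within 5 SD of its mean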;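 further: negative B-score means less thallium flux so channel inhibition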
KCNQ1 block – inhibitors of human KCNQ1 channel, primary screen, cell-based, thallium flux, high-throughput; CHO-K1 KCNQ1, FluxOR thallium flux fluorescence; active compounds read high; B-score at 10 µM; hit rate 1.3% among 310,000; AID 2642, 2010;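 active means compounds whose thallium flux B-score, printed positive for inhibition, exceeds three library SD while starting fluorescence stays within three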;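 further: channel opened by potassium depolarization with thallium stimulus after 20 min compound exposure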
hERG protect – hERG rescue from dofetilide block, primary screen, cell-based, CHO-hERG, FluxOR thallium flux, dofetilide IC70; dofetilide IC70 present; AID 1511, 2009; activation (rescue from dofetilide block), less the hit threshold, % at 10 µM; Voltage-gated inwardly rectifying potassium channel KCNH2 (Homo sapiens), Q12809; hit rate 0.51% among 310,000;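 active means activation above the mean of controls blocked by dofetilide plus 5 SD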;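 further: thallium influx through hERG after potassium depolarization seen as dye fluorescence rise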
KCNK3 inh – human KCNK3 channel inhibitors, primary screen, CHO cells, FluxOR thallium flux, B-score; Potassium channel subfamily K member 3 (Homo sapiens), O14649; FluxOR fluorescence; active compounds read low; B-score at 10 µM; hit rate 0.84% among 340,000; AID 602410, 2012;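 active means B-score under library mean minus 4 SD, starting fluorescence ratio at most library mean plus 5 SD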;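 further: more negative B-score means stronger inhibition of thallium flux through KCNK3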
KCNQ1 pot – potentiators or activators of KCNQ1 channel, primary screen, cell-based, thallium flux, high-throughput | AID 2648, 2010 | Potassium voltage-gated channel subfamily KQT member 1 (Homo sapiens), P51787 | B-score at 10 µM | hit rate 0.35% among 310,000 | CHO-K1 KCNQ1, thallium flux FluxOR fluorescence; active compounds read high;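 active means fluorescence ratio B-score, a plate-corrected score, at least three library SD, with initial intensity B-score within 5 SD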
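Material: CHO-K1 cells stably expressing KCNQ1. Medium: assay buffer for compound exposure, DMSO matched across wells. Reagent: K+/Tl+ depolarizing stimulus. Compound dosing: single-concentration screen. Times: 37 °C overnight plating, 90-min dark dye load, 20-min compound pretreatment. Technique: FluxOR Tl+ flux fluorescence.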
Kir21 inh – inhibitors of mouse Kir2.1 inward-rectifier potassium channel; Inward rectifier potassium channel 2 (Mus musculus), P35561; HEK293-Kir2.1, FluxOR thallium flux fluorescence; active compounds read low; B-score at 10 µM; hit rate 0.85% among 310,000; AID 1672, 2009;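 active means fluorescence ratio B-score at or below minus 3 SD of library scores, with starting-brightness B-score within 2 SD, cut at about -4.2 in these data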;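 further: channel flux triggered by added potassium and thallium sulfate stimulus; B-score of peak minus minimum fluorescence over baseline after thallium stimulus; more negative B-score means stronger Kir2.1 block with less thallium influx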
KCNK3 confirm – retest of human KCNK3 channel inhibitors, confirmation, CHO cells, FluxOR thallium flux, triplicate. shares compounds with KCNK3 inh. FluxOR fluorescence; 0% buffer, 100% carvedilol maximal block. ratio percent of control, % at 10 µM. hit rate 99% among 2,400. AID 651638, 2012;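 active means ratio percent of control, averaged over triplicates, above buffer control mean plus 5 SD, cut at about 64% in these data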;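 further: ratio is the fluorescence rise from min to max over baseline after thallium stimulus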
KCNK3 noninduced – thallium flux inhibition in non-induced cells, primary screen, counter-screen for KCNK3 inhibitor project, cell-based, non-induced KCNK3 line, FluxOR thallium, triplicate; shares compounds with KCNK3 inh; non-induced KCNK3 parental cells; active compounds read low; thallium flux ratio (lower = more inhibition) at 10 µM; hit rate 40% among 2,400;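 active means thallium flux ratio, averaged over three wells, more than 5 SD below the buffer control mean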;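 further: host cells are CHO cells without KCNK3 induction; ratio is peak minus trough fluorescence over baseline then normalized to buffer controls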
An asterisk follows results filed as active; i = inactive; · = no result given. Sampled rows, rich in hits. Any-hit rate of the full collection: about 3.7%.

SMILES	KCNK9 block	KCNQ1 block	hERG protect	KCNK3 inh	KCNQ1 pot	Kir21 inh	KCNK3 confirm	KCNK3 noninduced
O=C(NCCn1cc(SCc2ccccc2)c2ccccc21)c1ccccc1F	i	8*	-23	-15*	i	-1.1	124*	0.15*
Cc1ccc2cc(CN(Cc3ccc(F)cc3)Cc3nnnn3C3CCCC3)c(=O)[nH]c2c1	i	i	-3	i	i	0.29	·	·
Cc1cc(C)n(-c2nc3ccccc3nc2Nc2ccc3[nH]c(=O)[nH]c3c2)n1	i	i	0	i	i	1.1	·	·
OCC[C@H]1NCc2cc(CO)cc(-c3ccccc3)c21	·	·	·	i	·	·	·	·
Cc1cc(N2CCOCC2)nc(N2CCOCC2)n1	i	i	-4	i	i	0.04	·	·
O=C(c1ccncc1)N1CCCC(N2CCN(c3cccc(C(F)(F)F)c3)CC2)C1 (stereo not drawn)	i	i	-13	i	i	0.13	·	·
CN(CCOc1ccc(Cl)cc1)CC(=O)Nc1ccc(OC(F)(F)F)cc1	i	i	-4	-9.1*	i	-1	108*	0.15*
S=C(NC1CCCCC1)N(CCc1ccccc1)CCc1ccccc1	i	i	-18	i	i	-2.6	·	·
Cc1sc2ncnc(N3CCC(C(=O)Nc4nc(-c5cccs5)cs4)CC3)c2c1C	i	i	-18	-8.9*	i	0.57	94*	i
CNS(=O)(=O)c1ccc(CNC[C@H]2O[C@@H](n3cnc(C(N)=O)n3)[C@H](O)[C@@H]2O)cc1	·	·	·	i	·	·	·	·
CN(CCC#N)C(=O)CSc1ncnc2sc(-c3ccccc3)cc12	i	i	-4	i	i	-0.06	·	·
O=C1OC(c2ccccc2)=C/C1=C/N1CCCCC1	i	i	-7	i	i	-0.23	·	·
CCOC(=O)C1=C(C)N=c2s/c(=C/c3cccc([N+](=O)[O-])c3O)c(=O)n2C1c1ccccc1 (stereo not drawn)	i	13*	-28	-12*	i	1.1	124*	0.1*
CCn1cc(C(=O)N2CCN(c3ccccn3)CC2)c(=O)c2cc(S(=O)(=O)N(C)C3CCCCC3)ccc21	i	i	-15	i	i	-0.4	·	·
S=C(NCCc1ccccc1)Nc1ccc(Nc2ccccc2)cc1	i	i	-7	-9.3*	i	-0.03	126*	0.13*
Cc1ccc(C)c(NS(=O)(=O)c2c(C)ccc3nsnc23)c1	i	i	-11	i	i	-3.1	·	·
CCOC(=O)c1c(NC(=O)CSc2nnc(CNc3ccc(Cl)cc3)o2)sc(C)c1C	i	i	-12	-9.6*	i	-0.17	90*	i
O=C(Nc1ccc(Cl)cn1)c1ccc2ccccc2n1	i	i	-7	-8.7*	i	0	93*	i
CN(CCOc1ccccc1)CC(=O)Nc1cccc(Br)c1	i	i	-14	-9.2*	i	0.03	94*	i
O=C(O)CSCC(=O)N1CCN(c2nc3cc(Cl)ccc3s2)CC1	i	i	-3	i	i	-1.6	·	·
COc1ccc(C(=O)c2cnc3ccccc3c2-c2ccccc2)cc1	i	i	-9	-9.2*	i	0.17	112*	i
N#Cc1ccc(/C=C\c2nccc3c2[nH]c2ccccc23)cc1	i	i	-14	-10*	i	-0.39	116*	0.16*
CCC1CCCCN1S(=O)(=O)c1ccc(NC(=O)c2nc(S(C)(=O)=O)ncc2Cl)cc1 (stereo not drawn)	i	i	-29	-11*	i	-1.9	114*	0.14*
O=C(O)c1nn(-c2ccccc2)c(-c2ccccc2)c1C(=O)c1ccccc1	i	i	-12	i	i	-0.16	·	·
COc1ccc(-c2nnn(CC(=O)Nc3ccc4c(c3)OCCO4)n2)cc1OC	·	·	·	i	·	·	·	·
SMILES	KCNK9 block	KCNQ1 block	hERG protect	KCNK3 inh	KCNQ1 pot	Kir21 inh	KCNK3 confirm	KCNK3 noninduced
O=[N+]([O-])c1ccc(Nc2c3ccccc3nc3ccccc23)cc1	i	i	-3	-12*	i	0.17	120*	0.15*
CC(Sc1cccc[n+]1[O-])C(=O)Nc1cccc([N+](=O)[O-])c1 (stereo not drawn)	i	i	-4	i	i	0.01	·	·
O=C(NC1CC1)c1cccc(NC(=O)c2cn3ccccc3n2)c1	·	·	·	-12*	·	·	60*	i
CCOc1[nH]n(-c2ccccc2)c(=O)c1C=Nc1ccc(OC)cc1	i	i	-10	i	i	-1.4	·	·
O=C(CCN=C1NS(=O)(=O)c2ccccc21)OCc1nnc(-c2ccc([N+](=O)[O-])cc2)o1	·	·	·	i	·	·	·	·
CC1Cc2ccccc2N1S(=O)(=O)c1cccs1 (stereo not drawn)	i	i	-15	-9.4*	i	-2.7	124*	0.13*
COc1ccc(Cl)cc1Nc1nc(-c2sc(NC(=O)C(C)(C)C)nc2C)cs1	i	i	-5	i	i	0.79	·	·
CCCc1cc(C(=O)Cc2ccc(C(=O)OCC)o2)c(O)cc1O	-17*	i	-3	-11*	i	-2.8	104*	0.13*
CC1(C)CC(=O)C2=C(C1)NC1=C(C(=O)c3ccccc31)C2c1ccc(O)cc1 (stereo not drawn)	i	i	-3	i	i	-0.01	·	·
COc1ccccc1NC(=O)C(C)OC(=O)CCCc1c[nH]c2ccccc12 (stereo not drawn)	-7.2*	i	-14	-10*	i	-0.39	104*	i
CC(O)CN1C(=O)C(CC(=O)Nc2ccc(Cl)cc2)SC1=Nc1ccccc1 (stereo not drawn)	i	i	-1	-9.5*	i	-1	110*	i
COc1ccccc1-c1nc(C#N)c(N2CCCCCC2)o1	i	i	-12	i	i	-1.4	·	·
Oc1c(Br)cc(Cl)cc1C=Nc1ccc(N2CCOCC2)cc1	i	i	-2	i	i	-0.47	·	·
CCCCn1c(N)c(-c2nc3ccccc3s2)c2c([N+](=O)[O-])nn(CC)c(=O)c21	i	i	-6	-11*	i	2	122*	0.13*
